Source: ChEMBL document CHEMBL4354800, “Amphiphilic nebramine-based hybrids Rescue legacy antibiotics from intrinsic resistance in multidrug-resistant Gram-negative bacilli” (Eur J Med Chem, 2019)

What was measured:
Pseudomonas aeruginosa [1] = experiment: Potentiation of moxifloxacin-induced antibacterial activity against wild type Pseudomonas aeruginosa PAO1 assessed as fold reduction in moxifloxacin MIC at 7.5 uM incubated for 18 hrs by broth microdilution method; format: functional
Outline: (§1)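 CLSI broth microdilution. Overnight cultures were set to 0.5 McFarland in saline, diluted 1:50 in Mueller-Hinton broth to a final 5 × 10^5 CFU/mL, and incubated 18 h at 37 °C against 2-fold antibiotic dilutions. A fixed adjuvant level was present throughout. MIC = lowest concentration with no visible turbidity, confirmed at 590 nm. Potentiation = fold drop in antibiotic MIC versus antibiotic alone.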

Pseudomonas aeruginosa [2] = experiment: Potentiation of moxifloxacin-induced antibacterial activity against MDR/XDR Pseudomonas aeruginosa isolate 101885 harboring GyrA T83I mutant assessed as fold reduction in moxifloxacin MIC at 7.5 uM incubated for 18 hrs by broth microdilution method; format: functional; outline: as §1
Pseudomonas aeruginosa [3] = experiment: Potentiation of moxifloxacin-induced antibacterial activity against MDR/XDR Pseudomonas aeruginosa isolate PA264-104354 harboring GyrA T83I mutant assessed as fold reduction in moxifloxacin MIC at 7.5 uM incubated for 18 hrs by broth microdilution method; format: functional; outline: as §1
Pseudomonas aeruginosa [4] = experiment: Potentiation of minocycline-induced antimicrobial activity against MDR/XDR Pseudomonas aeruginosa isolate PA264-104354 harboring GyrA Thr83Ile mutant assessed as minocycline MIC50 incubated for 18 hrs by broth microdilution method (reference value: 16 microg/ml); format: functional; details: isolate PA264-104354, 18 h
Pseudomonas aeruginosa [5] = experiment: Potentiation of minocycline-induced antimicrobial activity against MDR/XDR Pseudomonas aeruginosa isolate 91433 devoid of GyrA Thr83Ile mutant assessed as minocycline MIC50 incubated for 18 hrs by broth microdilution method (reference value: 16 microg/ml); format: functional; details: isolate 91433, 18 h
Acinetobacter baumannii [6] = experiment: Synergistic antibacterial activity against multidrug-resistant Acinetobacter baumannii AB030 assessed as fractional inhibitory concentration index in presence of minocycline incubated for 18 hrs by broth dilution method; format: functional
Pseudomonas aeruginosa [7] = experiment: Potentiation of minocycline-induced bactericidal activity in Pseudomonas aeruginosa PAO1 at 0.5 times MIC incubated for 24 hrs in presence of 4 ug/ml minocycline by time kill curve assay relative to control; format: functional
Outline: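 Time-kill. An overnight PAO1 culture was adjusted to 0.5 McFarland in saline and diluted 1:50 in LB. Cells were exposed to the adjuvant at ½× MIC plus fixed minocycline for 24 h at 37 °C. Aliquots taken at intervals were serially diluted in PBS and plated on LB agar; colonies were counted after 20 h at 37 °C. Controls were untreated cells and colistin at 4× MIC.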

Pseudomonas aeruginosa [8] = experiment: Disruption of electrical component of PMF with transmembrane chemical component increment in Pseudomonas aeruginosa PAO1 membrane assessed as increase in tetracycline uptake measured every 1 min for 30 mins by fluorescence based assay; format: organism-based; details: Bacterial membrane
Outline: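 P. aeruginosa PAO1 was grown to OD600 0.6, washed and resuspended in 10 mM HEPES pH 7.2, then treated with varying compound concentrations plus […] tetracycline. Fluorescence (ex 405/em 535 nm) was read each minute for 30 min at room temperature. Triplicates, averaged.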

Acinetobacter baumannii [9] = experiment: Synergistic antibacterial activity against multidrug-resistant Acinetobacter baumannii ATCC 17978 assessed as fractional inhibitory concentration index in presence of minocycline incubated for 18 hrs by broth dilution method; format: functional
Escherichia coli [10] = experiment: Antimicrobial activity against Escherichia coli ATCC 25922 incubated for 18 hrs by broth dilution method; format: functional; details: ATCC 25922, 18 h
Outline: (§2)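 CLSI broth microdilution. Overnight cultures were adjusted to 0.5 McFarland in saline, diluted 1:50 in Mueller-Hinton broth, and inoculated at a final 5 × 10^5 CFU/mL. Compounds were tested as 2-fold serial dilutions and incubated 18 h at 37 °C. MIC was the lowest concentration with no visible turbidity, confirmed by absorbance at 590 nm.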

Klebsiella pneumoniae = experiment: Antimicrobial activity against Klebsiella pneumoniae 113250 incubated for 18 hrs by broth dilution method; format: functional; details: Klebsiella pneumoniae, 113250, 18 h; outline: as §2
Acinetobacter baumannii [11] = experiment: Potentiation of minocycline-induced antibacterial activity against […] Acinetobacter baumannii ATCC 17978 assessed as fold reduction in minocycline MIC at 4.1 uM incubated for 18 hrs by broth dilution method; format: functional; outline: as §1
Acinetobacter baumannii [12] = experiment: Potentiation of rifampicin-induced antibacterial activity against multidrug-resistant Acinetobacter baumannii AB110193 assessed as fold reduction in rifampicin MIC at 4.1 uM incubated for 18 hrs by broth dilution method; format: functional; outline: as §1
Escherichia coli [13] = experiment: Potentiation of rifampicin-induced antibacterial activity against Escherichia coli ATCC 25922 assessed as fold reduction in rifampicin MIC at 2.0 uM incubated for 18 hrs by broth dilution method; format: functional
Outline: (§3)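 Antibiotic MIC determined by CLSI broth microdilution (MHB, 5 × 10^5 CFU/mL, 18 h, 37 °C), once alone and once with a fixed concentration of the adjuvant. Potentiation is the ratio of the antibiotic MIC alone to its MIC in the presence of the adjuvant.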

Pseudomonas aeruginosa [14] = experiment: Antimicrobial activity against XDR Pseudomonas aeruginosa isolate PA264 infected in Galleria mellonella larvae assessed as survival rate at 25 mg/kg co-administered with 25 mg/kg rifampicin at 2 hrs post-inoculation measured after 18 hrs relative to control; format: functional
Outline: (§4)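 G. mellonella larvae were injected with ~5 CFU of P. aeruginosa PA264 (10 µL of 5 × 10^2 CFU/mL in PBS) and held 2 h at 37 °C. A single 10 µL injection followed: monotherapy or rifampicin + compound (25+25, 50+50 or 75+75 mg/kg), with PBS as control. Larvae kept at 37 °C were scored every 6 h to 24 h; dead = no response to touch. n = 30 (two runs of 15); Kaplan-Meier.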

Pseudomonas aeruginosa [15] = experiment: Antimicrobial activity against XDR Pseudomonas aeruginosa isolate PA264 infected in Galleria mellonella larvae assessed as survival rate at 25 mg/kg co-administered with 25 mg/kg rifampicin at 2 hrs post-inoculation measured after 24 hrs relative to control; format: functional; outline: as §4
Enterobacter cloacae = experiment: Potentiation of rifampicin-induced antibacterial activity against Enterobacter cloacae 117029 assessed as fold reduction in rifampicin MIC at 4.1 uM incubated for 18 hrs by broth dilution method; format: functional; outline: as §3
Pseudomonas aeruginosa [16] = experiment: Potentiation of moxifloxacin-induced antibacterial activity against MDR/XDR Pseudomonas aeruginosa isolate 101243 devoid of GyrA T83I mutant assessed as fold reduction in moxifloxacin MIC at 9 uM incubated for 18 hrs by broth microdilution method; format: functional; outline: as §1
Pseudomonas aeruginosa [17] = experiment: Potentiation of ciprofloxacin-induced antibacterial activity against MDR/XDR Pseudomonas aeruginosa isolate 91433 devoid of GyrA T83I mutant assessed as fold reduction in ciprofloxacin MIC at 9 uM incubated for 18 hrs by broth microdilution method; format: functional
Pseudomonas aeruginosa [18] = experiment: Potentiation of rifampicin-induced antibacterial activity against wild type Pseudomonas aeruginosa PAO1 assessed as fold reduction in rifampicin MIC at 9 uM incubated for 18 hrs by broth microdilution method; format: functional; outline: as §1
Pseudomonas aeruginosa [19] = experiment: Potentiation of rifampicin-induced antibacterial activity against MDR/XDR Pseudomonas aeruginosa isolate 91433 devoid of GyrA T83I mutant assessed as fold reduction in rifampicin MIC at 9 uM incubated for 18 hrs by broth microdilution method; format: functional; outline: as §1

With `COc1c(N2C[C@@H]3CCCN(CCCCCCCCCCCCO[C@@H]4[C@@H](O)[C@H](N)C[C@H](N)[C@H]4O[C@H]4O[C@H](CN)[C@@H](O)C[C@H]4N)[C@@H]3C2)c(F)cc2c(=O)c(C(=O)O)cn(C3CC3)c12.Cl.Cl.Cl.Cl.Cl` as the compound, how does the “fold change (FC)” value (Pseudomonas aeruginosa [1]) read?
The value was 8.

And the “fold change (FC)” value (Pseudomonas aeruginosa [2])?
Its value is 4.

What about the “fold change (FC)” value (Pseudomonas aeruginosa [3]) of the same compound?
The value was 16.

And the MIC50 (Pseudomonas aeruginosa [4])?
Its MIC50 is 0.5 µg/mL.

What about the MIC50 (Pseudomonas aeruginosa [5]) of the same compound?
The MIC50 was 0.5 µg/mL.

And the “fractional inhibitory concentration index (FICI)” value (Acinetobacter baumannii [6])?
Its value is over 1.

What about the Activity (Pseudomonas aeruginosa [7]) of the same compound?
Its Activity is 100%.

And the Activity (Pseudomonas aeruginosa [8])?
The Activity was “Dose-dependent effect”.

`Cl.Cl.Cl.Cl.Cl.NC[C@H]1O[C@H](O[C@H]2[C@H](OCCCCCCCCCCCCN3CCN(c4cc5c(cc4F)c(=O)c(C(=O)O)cn5C4CC4)CC3)[C@@H](O)[C@H](N)C[C@@H]2N)[C@H](N)C[C@@H]1O` was tested. Which “fractional inhibitory concentration index (FICI)” value (Acinetobacter baumannii [9]) did it give?
Its value is 0.52.

And the MIC (Escherichia coli [10])?
The MIC was 8 µg/mL.

And the MIC (Klebsiella pneumoniae)?
Its MIC is 128 µg/mL.

And the “fold change (FC)” value (Acinetobacter baumannii [11])?
The value was 2.

And the “fold change (FC)” value (Acinetobacter baumannii [12])?
Its value is 64.

What about the “fold change (FC)” value (Escherichia coli [13]) of the same compound?
Its value is 128.

And the survival at 25 mg/kg (Pseudomonas aeruginosa [14])?
The survival at 25 mg/kg was 33%.

And the survival at 25 mg/kg (Pseudomonas aeruginosa [15])?
The survival at 25 mg/kg was 13%.

And the “fold change (FC)” value (Enterobacter cloacae)?
The value was “>=256”.

`Cl.Cl.Cl.Cl.Cl.Cl.NC[C@H]1O[C@H](O[C@H]2[C@H](OCCCCCCCCCCN3CCN(Cc4cccc5ccccc45)CC3)[C@@H](O)[C@H](N)C[C@@H]2N)[C@H](N)C[C@@H]1O` was tested. Which “fold change (FC)” value (Pseudomonas aeruginosa [16]) did it give?
Its value is 8.

What about the “fold change (FC)” value (Pseudomonas aeruginosa [17]) of the same compound?
The value was 8.

What about the “fold change (FC)” value (Pseudomonas aeruginosa [18]) of the same compound?
Its value is 256.

And the “fold change (FC)” value (Pseudomonas aeruginosa [19])?
The value was 4.
